# Compound activity deposited in PubChem BioAssay by several laboratories.
# ATG4B inh: ATG4B (human) cysteine protease inhibition. ATG4B cleavage of LC3-PLA2, NBD-HPC fluorescence, 1 h. inhibition, % at 8.33 µM. hit rate 0.51% among 340,000; in the data active = inhibition above about 40%
# Target sequence (Q9Y4P1 whole entry, looked up): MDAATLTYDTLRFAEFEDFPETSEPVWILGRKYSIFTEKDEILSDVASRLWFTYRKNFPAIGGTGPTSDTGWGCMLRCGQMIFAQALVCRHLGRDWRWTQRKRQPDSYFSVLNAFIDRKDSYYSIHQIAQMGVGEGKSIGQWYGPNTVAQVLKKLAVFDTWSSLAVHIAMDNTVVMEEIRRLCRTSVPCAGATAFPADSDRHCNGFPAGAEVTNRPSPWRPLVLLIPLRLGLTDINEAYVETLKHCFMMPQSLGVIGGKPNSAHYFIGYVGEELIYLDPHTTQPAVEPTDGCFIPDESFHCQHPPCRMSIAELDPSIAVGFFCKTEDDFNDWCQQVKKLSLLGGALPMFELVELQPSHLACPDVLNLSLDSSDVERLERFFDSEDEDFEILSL
# SR-BI DiI inh: blocks mouse SR-BI lipid uptake from DiI-HDL. Q61009. ldlA[mSR-BI] CHO cells, DiI-HDL uptake fluorescence, 3 h. inhibition, % at 12.5 µM. hit rate 0.96% among 320,000. AID 488896;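 active = mean replicate inhibition of at least 70% and a set share of replicates each scoring 70 or more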;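 note: 0% = median of neutral control wells and 100% = median of positive control wells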
# CAL PDZ FP-1: blocks peptide binding to human CAL PDZ domain; purified CAL PDZ, TMR-peptide fluorescence polarization, 1 h; Q9HD26; hit rate 0.02% among 330,000; inhibition, % at 20 µM;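 active = highest replicate inhibition of at least 40%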;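 note: plate controls were DMSO neutral control wells for no effect and unlabeled competitor peptide control wells for full effect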
#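 Material: tagged CAL PDZ domain; buffer or medium: 25 mM sodium phosphate pH 7.4, 150 mM NaCl, TCEP, IgG, Thesit; compound dosing: single point, 20 µM; schedule: 1 h incubation at room temperature before polarization reading; measured by: FP readout, S and P plane fluorescence; read-out basis: percent inhibition from loss of millipolarization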
# CAL PDZ FP-2: CAL PDZ (human) peptide binding inhibition | AID 602252 | Q9HD26 | purified CAL PDZ, TMR-peptide fluorescence polarization, 1 h | hit rate 0.92% among 300,000 | inhibition, % at 24.9 µM;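 active = mean inhibition of at least 30% with at least half of replicates also reaching 30%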;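 note: 0% = DMSO neutral control and 100% = excess unlabeled competitor peptide PRC23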
# SR-BI uptake up: SR-BI HDL lipid transfer activation; CHO ldlA[mSR-BI] cells, DiI-HDL uptake fluorescence, 3 h; 100 = double the neutral-control signal; activation, % at 12.5 µM; hit rate 0.096% among 320,000; AID 504775;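 active = mean replicate activation of at least 60% and every replicate at or above 60%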;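 note: 0% = median plate neutral-control signal and 100% = twice that signal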
#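 Test system: SR-BI-overexpressing, LDLR-lacking CHO cells; Medium: Ham's F12 with 0.5% BSA, HEPES 25 mM, pH 7.4; Schedule: 3 h, 37 °C; Technique: bottom-read fluorescence, 550/595 nm.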
# * hit, by the source's call; nt = not tested or not shown. Most compounds without a hit are left out; they make up all but 2.3% or so of the library.
SMILES,ATG4B inh,SR-BI DiI inh,CAL PDZ FP-1,CAL PDZ FP-2,SR-BI uptake up
N#CC1c2ccccc2-n2nncc2CN1C(=O)CCc1ccccc1 (stereo unspecified),4,nt,0,1,nt
Cc1ccc2c(c1Cl)NC(C(=O)O)C1CC(Sc3ccccc3[N+](=O)[O-])C(Cl)C21 (stereo unspecified),28,nt,-1,-3,nt
COc1cccc(CN2CCNCC2)c1OC,-5,-7,15,90*,7
O=C(Nc1cccc(Cl)c1)OC1CN2CCC1CC2 (stereo unspecified),-3,40,-2,1,-40
ClCCN(CCCl)c1ccc(-n2cnc3c(Cl)ncnc32)cc1,-3,31,-1,-1,-31
CC(NC(=O)Cc1cccc2ccccc12)C(=O)N1CCC(=O)CC1 (stereo unspecified),1,-17,0,47*,17
Cc1cc(N(CCCl)CCCl)ccc1/C=N/N=C(\N)c1cnccn1,1,44,0,-3,-44
O=S1(=O)N(CCN2CC=C(c3c[nH]c4cc(F)ccc34)CC2)c2cccc3c2N1CCC3,-7,79*,-3,2,-79
COc1cc(C(=O)NN=Cc2ccc(N(CCCl)CCCl)cc2)cc(OC)c1OC,-8,76*,2,1,-76
CCc1nc2ccc(N3CCN(C)CC3)cc2nc1CC,-4,-38,-2,49*,38
CCCCN1C(=O)/C(=C/C=C/c2ccco2)C(=O)NC1=S,44*,-13,-2,-2,13
O=C(O)c1ccc2c(c1)C1C(Cl)C(Sc3ccccc3[N+](=O)[O-])CC1C(c1cccc([N+](=O)[O-])c1)N2 (stereo unspecified),48*,34,-2,-43,-34
CCn1c(=O)n(CC(=O)N2CCC3(CC2)OCCO3)c(=O)c2ccccc21,-11,-21,-1,52*,21
COc1cc(C(=O)Nc2ccc(Br)cc2C(=O)c2ccccc2)cc(OC)c1OC,7,81*,1,-1,-81
O=C1NC(=S)SC1=Cc1ccc(N(CCCl)CCCl)cc1,16,13,0,-5,-13
NC(Cc1ccc(O)cc1)C(=O)NN=Cc1ccc(N(CCCl)CCCl)cc1 (stereo unspecified),-9,25,-1,-3,-25
FC(F)(F)c1ccccc1CCN1CCNCC1,-5,16,1,33*,-16
FC(F)(F)c1ccccc1CN1CCN(Cc2ccccc2)CC1,3,2,1,-4,-2
COc1c(O)cc2c(c1OC)-c1ccc(SC)c(=O)cc1C(NC(C)=O)CC2 (stereo unspecified),7,-2,-1,-7,2
CC(=O)OCC12CC(OC(=O)CC(C)C)C(C)=CC1OC1C(O)C(OC(C)=O)C2(C)C12CO2 (stereo unspecified),-1,-17,-1,0,17
COc1ccc(CN2CCN(Cc3ccccc3OC)CC2)cc1,5,-14,0,-2,14
O=C(O)c1cccc2c1NC(c1cccc([N+](=O)[O-])c1)C1CC(Sc3ccccc3[N+](=O)[O-])C(Cl)C21 (stereo unspecified),88*,47,0,4,-47
CC12CCC3C(CCC4(O)CC(O)CCC34C=NO)C1(O)CCC2C1=COC(=O)C1 (stereo unspecified),2,-22,0,-5,22
CCC1C(c2cc(OC)c(OC)c(OC)c2)c2cc3c(cc2OC1N1CCCC1)OCO3 (stereo unspecified),-2,6,-5,-3,-6
O=C1NC(=O)N(Cc2ccc(F)cc2)C(=O)/C1=C\C=C\c1ccco1,9,-4,0,-2,4
COc1ccc(-n2c(O)c(C=NCCCn3ccnc3)c(=O)[nH]c2=O)cc1,11,-32,-1,-3,32
O=C(Nc1ccc(Cl)cc1)OC1CN2CCC1CC2 (stereo unspecified),5,-6,-1,48*,6
CCN(CC)C(=O)c1ccc(NC(=O)c2ccc(-c3nn(C)c(=O)c4ccccc34)cc2)cc1,2,81*,-1,-3,-81
Cc1ccc(-n2c(O)c(C=NCCCn3ccnc3)c(=O)[nH]c2=O)cc1,-3,-21,-1,73*,21
Cc1cc(N(CCCl)CCCl)ccc1C=Cc1ccncn1,-5,76*,0,-3,-76
